Laboratory results reported in ChEMBL document CHEMBL4406921, “Discovery of Axelopran (TD-1211): A Peripherally Restricted μ-Opioid Receptor Antagonist” (ACS Med Chem Lett, 2019).
The source made the active and inactive calls. The rule behind the calls is not given here.

Key:
Canis familiaris [1] = experiment: Reversal of morphine-induced sedation in Beagle dog at 3 mg/kg, po administered with compound prior to morphine challenge and measured up to 120 mins post-mophine administration; type: functional, organism-based; details: Canis lupus familiaris
[2] = AUC(0 to t) in Sprague-Dawley rat at 5 mg/kg, po administered via gavage; type: ADME, organism-based; details: in vivo
Mus musculus [3] = species on record: Mus musculus; experiment: Peripheral selectivity index, ratio of ID50 for inhibition of morphine-induced delays in gastric emptying in ICR mouse to ID50 for inhibition of morphine-induced delays in intestinal transit in ICR mouse; type: functional
Mu-type opioid receptor [4] = target: T1, Mu-type opioid receptor (Homo sapiens, UniProt P35372); experiment: Antagonist activity at human recombinant mu opioid receptor expressed in CHO-K1 cell membrane assessed as inhibition of DAMGO-induced GTP binding incubated for 30 mins in presence of Eu-GTP by DELFIA GTP binding assay
Mus musculus [5] = experiment: Inhibition of morphine-dependent CNS-mediated withdrawal response in Swiss Webster mouse at 30 mg/kg, po after 60 mins; type: functional, organism-based
[6] = Half life in rat liver microsomes at 3 uM; type: ADME, Microsome
Rattus norvegicus [7] = experiment: Reversal of loperamide-induced delay in gastric emptying in po dosed Sprague-Dawley rat administered with compound and loperamide at 35 mins and 5 mins prior to test meal respectively measured after 60 mins; type: functional; details: read-out: ID50 (the source's name)
[8] = Oral bioavailability in fasted female Beagle dog; type: ADME, organism-based, Canis lupus familiaris; details: in vivo
[9] = Drug uptake in rat brain at 20 mg/kg, po; type: ADME, organism-based; details: in vivo
Method in brief: (§1)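 Rats given 20 mg/kg orally; CSF, brain and plasma concentrations measured to estimate CNS penetration.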

Mus musculus [10] = experiment: Inhibition of morphine-induced delays in intestinal transit in po dosed ICR mouse administered via gavage pretreated with compound and 30 mins later injected with morphine followed 5 mins later by ingestion of test meal and measured after 60 mins; type: functional; details: for ED50: read-out: ID50 (the source's name)
Method in brief: (§2)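 Mice dosed orally; reversal of morphine-induced delay in intestinal transit, delay in gastric emptying, or hot plate antinociception measured; dose-dependent responses fitted to give ID50 in mg/kg.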

[11] = Protein binding in human plasma; type: ADME, cell-free; details: read-out: PPB
Mesocricetus auratus = species on record: Mesocricetus auratus; experiment: Antagonist activity at delta opiod receptor in golden syrian hamster vas deferens assessed as inhibition of electric field stimulated tissue contraction incubated for 15 mins in presence of […]
Mus musculus [12] = experiment: Inhibition of morphine-induced antinociceptive activity in po dosed ICR mouse administered via gavage pretreated with compound and 30 mins later injected with morphine and measured after 30 mins by hot plate test; type: functional; details: for ED50: read-out: ID50 (the source's name); method in brief: as §2
[13] = target: T2, Delta-type opioid receptor (Homo sapiens, UniProt P41143); experiment: Displacement of [3H]-DPN from recombinant human delta opioid receptor expressed in CHO-K1 cell membranes by radioligand binding assay
Method in brief: (§3)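 Membranes from CHO-K1 cells stably transfected with human recombinant μ or δ receptor, or guinea pig κ receptor; competition with [3H]-DPN radioligand; affinity reported as pKi.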

[14] = Oral bioavailability in Sprague-Dawley rat at 5 mg/kg administered via gavage; type: ADME, organism-based; details: in vivo
Rattus norvegicus [15] = experiment: Reversal of morphine-induced antinociception in Sprague-Dawley rat at >60 mg/kg, po pretreated for 30 mins followed by morphine injection and measured after 60 mins by hot plate test; type: functional, organism-based
[16] = Half life in dog liver microsomes at 3 uM; type: ADME, Canis lupus familiaris, Microsome
[17] = target: T3, Kappa-type opioid receptor (Cavia porcellus, UniProt P41144); experiment: Antagonist activity at kappa opioid receptor in guinea pig ileum assessed as inhibition of electric field stimulated tissue contraction incubated for 15 mins in presence of U69593; type: tissue-based; details: read-out: pA2 (converted)
Rattus norvegicus [18] = experiment: Reversal of castor oil-induced diarrhea in po dosed Sprague-Dawley rat po administered with compound and loperamide at 45 mins and 15 mins prior to castor oil administration and measured after 2 hrs; type: functional; details: read-out: ID50 (the source's name)
MDR1 = experiment: Efflux ratio of permeability in dog MDCK-MDR1 cells; type: ADME, cell-based, Canis lupus familiaris
[19] = Half life in Sprague-Dawley rat at 5 mg/kg, po administered via gavage; type: ADME, organism-based; details: in vivo
[20] = target: T2, Delta-type opioid receptor; experiment: Antagonist activity at human recombinant delta opioid receptor expressed in CHO-K1 cell membrane assessed as inhibition of DPDPE-induced [35S]-GTPgammaS binding incubated for 30 mins by time resolved fluorescence assay
[21] = Permeability coefficient, Kp in human Caco2 cells; type: ADME, cell-based; details: Caco-2, read-out: Kp
Mus musculus [22] = experiment: Inhibition of morphine-induced delays in gastric emptying in po dosed ICR mouse administered via gavage pretreated with compound and 30 mins later injected with morphine followed 5 mins later by ingestion of test meal and measured after 60 mins; type: functional; details: for ED50: read-out: ID50 (the source's name); method in brief: as §2
[23] = Efflux ratio of permeability in human Caco2 cells; type: ADME, cell-based; details: Caco-2
Mu-type opioid receptor [24] = target: T1, Mu-type opioid receptor; experiment: Antagonist activity at human recombinant mu opioid receptor expressed in CHO-K1 cell membranes assessed as intrinsic activity at 10 pM to 20 uM incubated for 30 mins in presence of Eu-GTP by DELFIA GTP binding assay relative to DAMGO
[25] = target: T3, Kappa-type opioid receptor; experiment: Displacement of [3H]-DPN from guinea pig kappa opioid receptor expressed in CHO-K1 cell membranes by radioligand binding assay; method in brief: as §3
Mu-type opioid receptor [26] = target: T1, Mu-type opioid receptor; experiment: Displacement of [3H]-DPN from recombinant human mu opioid receptor expressed in CHO-K1 cell membranes by radioligand binding assay; method in brief: as §3
[27] = Oral bioavailability in fasted male Beagle dog; type: ADME, organism-based, Canis lupus familiaris; details: in vivo
Mu-type opioid receptor [28] = target: Mu-type opioid receptor (Cavia porcellus, UniProt P97266); experiment: Antagonist activity at mu opioid receptor in guinea pig ileum assessed as inhibition of electric field stimulated contractions incubated for 15 mins in presence of endomorphin-1; type: tissue-based; details: read-out: pA2 (converted)
[29] = Cmax in Sprague-Dawley rat at 5 mg/kg, po administered via gavage; type: ADME, organism-based; parameters: dose 5 mg/kg, route oral; details: in vivo
Canis familiaris [30] = experiment: Inhibition of loperamide-induced gastrointestinal contraction in Beagle dog at 3 mg/kg, po incubated with compound followed 15 mins later by treated with loperamide and measured for 30 mins; type: functional, organism-based; details: Canis lupus familiaris
Canis familiaris [31] = experiment: Reversal of morphine-induced antinociception in Beagle dog at 3 mg/kg, po treated with compound prior to morphine challenge measured after 15 to 45 mins by hot plate test; type: functional, organism-based; details: Canis lupus familiaris
Mus musculus [32] = species on record: Mus musculus; experiment: Peripheral selectivity index, ratio of ID50 for inhibition of morphine-induced antinociceptive activity in ICR mouse to ID50 for inhibition of morphine-induced delays in intestinal transit in ICR mouse; type: functional
Method in brief: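 Mice were dosed orally with antagonist at several doses and challenged with morphine. ID50 values were taken from dose-dependent reversal of morphine-induced hot plate antinociception (CNS) and of morphine-induced delay in intestinal transit (peripheral). The index is the hot plate ID50 divided by the intestinal transit ID50.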

[33] = Drug uptake in rat cerebrospinal fluid at 20 mg/kg, po; type: ADME, organism-based; details: in vivo; method in brief: as §1
[34] = Half life in human liver microsomes at 3 uM; type: ADME, Microsome
[35] = target: Kappa-type opioid receptor (Cavia porcellus) (UniProt P41144); experiment: Antagonist activity at guinea pig recombinant kappa opioid receptor expressed in CHO-K1 cell membrane assessed as inhibition of U69593-induced [35S]-GTPgammaS binding incubated for 30 mins by time resolved fluorescence assay
[36] = AUC(0 to t) in Sprague-Dawley rat at 10 mg/kg, po administered via gavage; type: ADME, organism-based; details: in vivo
[37] = Cmax in Sprague-Dawley rat at 10 mg/kg, po administered via gavage; type: ADME, organism-based; parameters: dose 10 mg/kg, route oral; details: in vivo
[38] = Oral bioavailability in human; type: ADME, organism-based; details: in vivo
[39] = Oral bioavailability in Sprague-Dawley rat at 10 mg/kg administered via gavage; type: ADME, organism-based; details: in vivo
[40] = AUC(0 to t) in Sprague-Dawley rat at 100 mg/kg, po administered via gavage; type: ADME, organism-based; details: in vivo
[41] = Oral bioavailability in Sprague-Dawley rat at 100 mg/kg administered via gavage; type: ADME, organism-based; details: in vivo
[42] = Half life in Sprague-Dawley rat at 100 mg/kg, po administered via gavage; type: ADME, organism-based; details: in vivo
Method in brief: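 Male Sprague–Dawley rats received 100 mg/kg by oral gavage, with n = 3. Plasma half-life was taken from the pharmacokinetic profile alongside Cmax, AUC(0–t) and oral bioavailability.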

[43] = Cmax in Sprague-Dawley rat at 100 mg/kg, po administered via gavage; type: ADME, organism-based; parameters: dose 100 mg/kg, route oral; details: in vivo

T2 sequence (P41143 whole entry): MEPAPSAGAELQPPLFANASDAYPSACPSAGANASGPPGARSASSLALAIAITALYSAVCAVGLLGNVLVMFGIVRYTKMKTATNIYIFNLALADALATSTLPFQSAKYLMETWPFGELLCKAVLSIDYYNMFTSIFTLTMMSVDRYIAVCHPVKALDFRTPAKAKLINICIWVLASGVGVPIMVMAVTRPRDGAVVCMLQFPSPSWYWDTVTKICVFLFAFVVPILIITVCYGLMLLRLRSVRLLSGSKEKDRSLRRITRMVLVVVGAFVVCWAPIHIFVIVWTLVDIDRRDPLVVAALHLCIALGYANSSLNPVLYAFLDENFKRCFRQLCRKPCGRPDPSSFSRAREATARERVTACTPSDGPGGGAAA
T1 sequence (P35372 whole entry): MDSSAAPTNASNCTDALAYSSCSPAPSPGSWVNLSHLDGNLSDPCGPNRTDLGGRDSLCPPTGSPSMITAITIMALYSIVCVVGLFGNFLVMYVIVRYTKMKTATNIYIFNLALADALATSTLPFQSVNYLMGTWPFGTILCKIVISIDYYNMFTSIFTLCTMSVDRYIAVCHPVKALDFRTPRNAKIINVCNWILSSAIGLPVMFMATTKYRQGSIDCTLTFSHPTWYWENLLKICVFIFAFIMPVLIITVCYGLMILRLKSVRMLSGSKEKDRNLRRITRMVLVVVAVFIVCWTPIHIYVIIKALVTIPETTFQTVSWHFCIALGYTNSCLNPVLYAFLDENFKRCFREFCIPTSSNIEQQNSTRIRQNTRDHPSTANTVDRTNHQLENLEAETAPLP
T3 sequence (P41144 whole entry): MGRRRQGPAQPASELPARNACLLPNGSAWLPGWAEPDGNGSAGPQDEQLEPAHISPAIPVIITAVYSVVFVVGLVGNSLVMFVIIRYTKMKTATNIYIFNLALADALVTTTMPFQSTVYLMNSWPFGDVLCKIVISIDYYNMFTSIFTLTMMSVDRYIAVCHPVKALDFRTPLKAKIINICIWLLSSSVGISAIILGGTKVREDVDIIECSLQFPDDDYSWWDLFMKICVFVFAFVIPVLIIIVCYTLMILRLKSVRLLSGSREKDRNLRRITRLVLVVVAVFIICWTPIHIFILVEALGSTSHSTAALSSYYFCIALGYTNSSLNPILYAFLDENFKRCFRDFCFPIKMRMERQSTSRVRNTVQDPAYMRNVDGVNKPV
Mu-type opioid receptor (Cavia porcellus, UniProt P97266), sequence (P97266 whole entry): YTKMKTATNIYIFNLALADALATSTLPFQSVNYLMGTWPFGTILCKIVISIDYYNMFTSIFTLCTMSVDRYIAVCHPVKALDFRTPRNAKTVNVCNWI
Kappa-type opioid receptor (Cavia porcellus), sequence (P41144 whole entry): as the sequence (P41144 whole entry) above

With `NC(=O)c1cccc([C@H]2C[C@H]3CC[C@@H](C2)N3CCN(CC2CCCCC2)C(=O)[C@@H](O)CO)c1.O=S(=O)(O)O` [AXELOPRAN SULFATE] the inhibition (Canis familiaris [1]) was “Active”, the AUC(0-t) [2] was 470 ng·h/mL and the “Selectivity Index” value (Mus musculus [3]) was 161. For the same compound, the pKb (Mu-type opioid receptor [4]) was 9.6, the inhibition (Mus musculus [5]) was “inactive” and the half-life at 3 µM [6] was 1.45 h. For the same compound, the ED50 (Rattus norvegicus [7]) was 0.24 mg/kg, the bioavailability [8] was 29% and the Drug uptake [9] was under 2%. The inhibition (Mus musculus [10]) was “Dose-dependent effect”, the ED50 (Mus musculus [10]) was 0.35 mg/kg and the fraction unbound [11] was 0.7 to 0.77. The pKb (Mesocricetus auratus) was 8.4, the inhibition (Mus musculus [12]) was “Dose-dependent effect” and the ED50 (Mus musculus [12]) was 14 mg/kg. For the same compound, the Ki [13] was 1.58 nM, the bioavailability [14] was 27% and the inhibition (Rattus norvegicus [15]) was “Active”. For the same compound, the half-life at 3 µM [16] was 0.45 h, the Kb [17] was 1.58 nM and the ED50 (Rattus norvegicus [18]) was 0.01 mg/kg. It also gave an efflux ratio (MDR1) of 24, a half-life [19] of 1.3 h and a pKb [20] of 8.8. The Papp [21] was 5 ×10⁻⁶ cm/s, the inhibition (Mus musculus [22]) was “Dose-dependent effect” and the ED50 (Mus musculus [22]) was 0.087 mg/kg. For the same compound, the efflux ratio [23] was 10, the Intrinsic activity (Mu-type opioid receptor [24]) was -3% and the Ki [25] was 0.126 nM. For the same compound, the Ki (Mu-type opioid receptor [26]) was 0.158 nM, the bioavailability [27] was 45% and the Kb (Mu-type opioid receptor [28]) was 0.0794 nM. The Cmax [29] was 210 ng/mL, the inhibition (Canis familiaris [30]) was “Active” and the inhibition (Canis familiaris [31]) was “Active”. For the same compound, the “Selectivity Index” value (Mus musculus [32]) was 40, the Drug uptake [33] was under 2% and the half-life at 3 µM [34] was 1.5 h. The pKb [35] was 9.5.

In the case of `C[C@H]1CN(C[C@H](Cc2ccccc2)C(=O)NCC(=O)O)CC[C@H]1c1cccc(O)c1`, the “Selectivity Index” value (Mus musculus [3]) is reported as over 33, the half-life at 3 µM [6] is reported as over 1.5 h and the AUC(0-t) [36] is reported as 2 ng·h/mL. For the same compound, the ED50 (Mus musculus [10]) was 2.5 mg/kg, the Cmax [37] was 10 ng/mL and the ED50 (Mus musculus [12]) was over 20 mg/kg. The Ki [13] was 5.01 nM, the half-life at 3 µM [16] was over 1.5 h and the bioavailability [38] was 6%. It also gave a bioavailability [39] of 0.1%, a Papp [21] of 3 ×10⁻⁶ cm/s and an ED50 (Mus musculus [22]) of 0.6 mg/kg. It also gave an Intrinsic activity (Mu-type opioid receptor [24]) of -7%, a Ki [25] of 5.01 nM and a Ki (Mu-type opioid receptor [26]) of 0.316 nM. For the same compound, the “Selectivity Index” value (Mus musculus [32]) was over 8 and the half-life at 3 µM [34] was over 1.5 h.

`C[N+]1(CC2CC2)CC[C@]23c4c5ccc(O)c4O[C@H]2C(=O)CC[C@@]3(O)[C@H]1C5.[Br-]` (some centres undefined) [METHYLNALTREXONE BROMIDE] gave a half-life at 3 µM [6] of over 1.5 h, an ED50 (Mus musculus [10]) of 67 mg/kg and an AUC(0-t) [40] of 490 ng·h/mL. It also gave a half-life at 3 µM [16] of over 1.5 h, a bioavailability [38] of under 1% and a Papp [21] of 2 ×10⁻⁶ cm/s. It also gave a bioavailability [41] of 2.6%, an ED50 (Mus musculus [22]) of 25 mg/kg and an Intrinsic activity (Mu-type opioid receptor [24]) of 19%. For the same compound, the half-life [42] was 2.8 h, the half-life at 3 µM [34] was over 1.5 h and the Cmax [43] was 570 ng/mL.
